Here are results for one compound from ChEMBL document CHEMBL1629624, “In vitro and in vivo studies to characterize the clearance mechanism and potential cytochrome P450 interactions of anidulafungin” (Antimicrob Agents Chemother, 2009).

In series [1] the target is Cytochrome P450 2C19 (Homo sapiens, UniProt P33261). The series is described as follows: Inhibition of human CYP2C19. Format: ADME.
The nature of series [2]: Ratio of AUC in blood to plasma for Sprague-Dawley at 5 mg/kg, iv by liquid scintillation counting. Format: ADME, organism-based. Also noted: dose 5 mg/kg, route intravenous. To be noted: rat, in vivo. The method in brief: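 Male Sprague-Dawley rats, single i.v. bolus of [14C]drug. Blood by cardiac puncture from three noncannulated rats killed at each time from 0.25 to 168 h; plasma separated from an aliquot. Radioactivity by liquid scintillation counting. Parameters come from a composite profile of mean values, taking 1 g as equal to 1 ml.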

For series [3], the target named is Cytochrome P450 2D6 (Homo sapiens, UniProt P10635). The series is described as follows: Inhibition of human CYP2D6. Format: ADME.
For series [4], the target named is Cytochrome P450 2C9 (Homo sapiens, UniProt P11712). The series is described as follows: Inhibition of human CYP2C9. Format: ADME.
Series [5] in a line: Half life in human plasma at 100 mg, iv by LC-MS/MS analysis. Format: ADME, organism-based. The method in brief:
(§1)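 Nine healthy adult men, single i.v. infusion of [14C]drug over 100 min at 1 mg/min (planned 100 mg; mean delivered 88.3 mg). Heparinized blood taken from predose through day 10 and at follow-up. Parent drug in plasma measured by validated LC-MS/MS. Noncompartmental analysis; values are means (%CV).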

Series [6] addresses T1, Cytochrome P450 2B6 (Homo sapiens, UniProt P20813).
T1 sequence (P20813 whole entry): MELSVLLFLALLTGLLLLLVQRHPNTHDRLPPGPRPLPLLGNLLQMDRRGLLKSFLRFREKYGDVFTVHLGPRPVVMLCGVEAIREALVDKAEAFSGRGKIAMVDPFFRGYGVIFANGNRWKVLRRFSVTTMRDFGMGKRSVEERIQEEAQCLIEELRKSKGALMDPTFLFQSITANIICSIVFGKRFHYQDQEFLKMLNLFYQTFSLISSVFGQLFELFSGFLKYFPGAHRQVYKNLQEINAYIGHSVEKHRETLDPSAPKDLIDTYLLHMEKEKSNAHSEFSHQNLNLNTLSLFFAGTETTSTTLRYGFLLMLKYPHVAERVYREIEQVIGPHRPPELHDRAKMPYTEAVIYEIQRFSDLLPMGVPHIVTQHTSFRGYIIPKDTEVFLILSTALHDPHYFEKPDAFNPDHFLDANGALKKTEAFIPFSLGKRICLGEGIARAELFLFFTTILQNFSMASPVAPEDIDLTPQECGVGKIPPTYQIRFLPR
The series is described as follows: Inhibition of human CYP2B6. Format: ADME. The method in brief: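 Pooled liver microsomes from 53 human donors. Marker reactions: bupropion hydroxylase for CYP2B6. Incubations run in duplicate. IC50 taken from four to six concentrations.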

Series [7] in a line: Cmax in human plasma at 100 mg, iv by LC-MS/MS analysis. It counts as ADME, organism-based. Also noted: dose 100 mg, route intravenous. The method in brief:
as §1

Series [8] is described as follows: Tmax in human plasma at 100 mg, iv by LC-MS/MS analysis. It counts as ADME, organism-based. The method in brief: as §1
For series [9], the target named is T2, Cytochrome P450 2C8 (Homo sapiens, UniProt P10632).
T2 sequence (P10632 whole entry): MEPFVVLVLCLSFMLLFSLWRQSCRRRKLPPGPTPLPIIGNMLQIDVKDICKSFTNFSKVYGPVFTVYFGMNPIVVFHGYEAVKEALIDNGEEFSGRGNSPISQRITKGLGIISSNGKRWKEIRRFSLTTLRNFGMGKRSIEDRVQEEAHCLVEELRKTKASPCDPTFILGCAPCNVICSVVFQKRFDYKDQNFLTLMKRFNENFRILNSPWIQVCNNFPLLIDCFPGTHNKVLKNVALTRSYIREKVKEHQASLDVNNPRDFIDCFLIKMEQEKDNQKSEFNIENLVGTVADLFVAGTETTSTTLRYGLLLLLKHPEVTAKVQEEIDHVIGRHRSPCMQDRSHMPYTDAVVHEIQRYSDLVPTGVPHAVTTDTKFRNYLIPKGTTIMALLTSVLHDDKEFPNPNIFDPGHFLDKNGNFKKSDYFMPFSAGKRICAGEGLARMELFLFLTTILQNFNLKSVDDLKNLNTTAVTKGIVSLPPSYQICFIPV
The series can be described thus: Inhibition of human CYP2C8 using rosiglitazone as a substrate. It counts as ADME. The method in brief: (§2)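 Heterologously expressed human CYP2C8, with rosiglitazone N-desmethylase as the marker reaction. […] Incubations run in duplicate.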

Series [10] in a line: Volume of distribution at steady state in human plasma at 100 mg, iv by LC-MS/MS analysis. Format: ADME, organism-based. The conditions noted are these: read-out: Vdss. The method in brief: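 Healthy adult men (n = 9), single i.v. infusion of [14C]drug over 100 min at 1 mg/min. 100 mg was planned; the mean dose actually given was 88.3 mg. Heparinized blood drawn from 0 h through day 10 and at 6–8 weeks. Parent drug in plasma measured by validated LC-MS/MS. Noncompartmental analysis, given as mean (%CV).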

Series [11] relates to Plasma. The series is described as follows: Clearance in human plasma at 100 mg, iv by LC-MS/MS analysis. The conditions noted are these: in vivo. Format: ADME, organism-based. The method in brief: as §1
Series [12] addresses T3, Cytochrome P450 1A2 (Homo sapiens, UniProt P05177).
T3 sequence (P05177 whole entry): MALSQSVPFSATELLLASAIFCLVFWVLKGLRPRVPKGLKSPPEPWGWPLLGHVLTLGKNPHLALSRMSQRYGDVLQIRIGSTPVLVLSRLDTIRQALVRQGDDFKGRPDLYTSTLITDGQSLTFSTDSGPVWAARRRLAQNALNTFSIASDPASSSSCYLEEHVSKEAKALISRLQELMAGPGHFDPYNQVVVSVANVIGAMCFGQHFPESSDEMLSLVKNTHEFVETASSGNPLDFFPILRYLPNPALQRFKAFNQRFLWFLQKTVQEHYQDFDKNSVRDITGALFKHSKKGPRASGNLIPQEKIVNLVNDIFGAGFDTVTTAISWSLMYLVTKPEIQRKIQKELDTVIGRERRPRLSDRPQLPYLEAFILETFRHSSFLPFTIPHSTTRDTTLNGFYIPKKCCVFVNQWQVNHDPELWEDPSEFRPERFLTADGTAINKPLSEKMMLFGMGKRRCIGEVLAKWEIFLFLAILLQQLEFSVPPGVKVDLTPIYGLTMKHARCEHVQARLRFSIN
The series is described as follows: Inhibition of human CYP1A2. It counts as ADME.

Series [13] addresses T4, CYP2C8 (Homo sapiens, UniProt P10632).
T4 sequence (P10632 whole entry): T2 sequence (P10632 whole entry)
The series can be described thus: Inhibition of human CYP2C8 at 17.5 uM in presence of rosiglitazone. Format: ADME. The conditions noted are these: probe rosiglitazone. An outline of the steps:
as §2

A short description of series [14]: Mean residence time in human plasma at 100 mg, iv by LC-MS/MS analysis. Format: ADME, organism-based. The method in brief:
as §1

Series [15] has as its target T2, Cytochrome P450 2C8. The series is described as follows: Inhibition of human CYP2C8 using amodiaquine as a substrate. It counts as ADME. An outline of the steps: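 CYP2C8 measured as amodiaquine N-deethylase in pooled human liver microsomes from 53 donors. Incubations run in duplicate. IC50 fitted from the concentration series.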
Series [16] has as its target Cytochrome P450 3A4 (Homo sapiens, UniProt P08684). The series can be described thus: Inhibition of human CYP3A4. Format: ADME.

*1 amine or outer side, *2 acyl side, *3 side chain or, on linkers, in order; H or OH if unused. Where a SMILES comes first, the peptide text is derived from it. Bridges are numbered along the chain shown (N, C = ends). [ ]: non-standard residue; d: D form. The star is where a group is joined. pTerphenylCO(4''-OnC5H11) = CCCCCOc1ccc(-c2ccc(-c3ccc(C(=O)*)cc3)cc2)cc1; Orn(4R-OH,5R-OH) = O=C([C@H](C[C@@H](O)[C@@H](O)N[*:3])N[*:1])[*:2]; hTyr(3S-OH,4S-OH) = N[C@H](C(=O)O)[C@H](O)[C@@H](O)c1ccc(O)cc1; Pro(3S-OH,4S-Me) = C[C@H]1CN[C@H](C(=O)O)[C@H]1O; Hyp = O=C(O)[C@@H]1C[C@@H](O)CN1

In general, IC50 refers to the concentration at which inhibition is half-maximal. The half-life is how long it takes for the measured level to halve. The low end stands for fast loss, the high end for slow loss. As a reminder, the Cmax is the highest concentration seen after dosing. For orientation: Tmax means the time at which the peak concentration occurs. A word on the inhibition: it is the share of the control response that was lost under treatment. The MRT is a mean duration of stay, worked out from the concentration-time curve.

Chain of Cytochrome P450 2D6 (P10635 whole entry): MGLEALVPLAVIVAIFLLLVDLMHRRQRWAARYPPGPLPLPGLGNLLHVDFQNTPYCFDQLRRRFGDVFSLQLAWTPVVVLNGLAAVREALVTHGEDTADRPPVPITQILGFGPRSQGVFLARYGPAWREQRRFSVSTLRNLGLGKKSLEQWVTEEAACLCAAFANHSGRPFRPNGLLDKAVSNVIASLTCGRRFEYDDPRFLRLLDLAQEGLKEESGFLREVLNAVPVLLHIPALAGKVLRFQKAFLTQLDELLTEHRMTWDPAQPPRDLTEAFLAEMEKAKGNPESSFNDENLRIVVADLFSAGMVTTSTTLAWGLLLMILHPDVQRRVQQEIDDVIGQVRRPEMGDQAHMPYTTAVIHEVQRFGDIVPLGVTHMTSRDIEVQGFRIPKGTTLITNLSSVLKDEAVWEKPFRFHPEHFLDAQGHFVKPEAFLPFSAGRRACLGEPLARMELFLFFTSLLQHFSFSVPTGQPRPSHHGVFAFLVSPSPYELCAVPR
Chain of Cytochrome P450 2C9 (P11712 whole entry): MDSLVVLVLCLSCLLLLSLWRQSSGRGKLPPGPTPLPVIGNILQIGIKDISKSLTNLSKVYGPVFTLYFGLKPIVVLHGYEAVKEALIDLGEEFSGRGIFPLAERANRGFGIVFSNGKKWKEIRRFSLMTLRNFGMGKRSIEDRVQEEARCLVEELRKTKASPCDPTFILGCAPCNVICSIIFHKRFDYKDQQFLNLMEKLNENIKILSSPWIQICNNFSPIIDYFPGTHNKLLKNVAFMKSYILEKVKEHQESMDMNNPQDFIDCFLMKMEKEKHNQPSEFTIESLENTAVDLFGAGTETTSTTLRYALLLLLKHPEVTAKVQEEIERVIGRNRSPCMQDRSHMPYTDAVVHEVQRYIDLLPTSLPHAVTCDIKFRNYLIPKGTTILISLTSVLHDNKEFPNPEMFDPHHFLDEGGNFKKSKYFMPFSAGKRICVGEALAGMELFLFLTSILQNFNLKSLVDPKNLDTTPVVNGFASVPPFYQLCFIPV
Chain of Cytochrome P450 2C19 (P33261 whole entry): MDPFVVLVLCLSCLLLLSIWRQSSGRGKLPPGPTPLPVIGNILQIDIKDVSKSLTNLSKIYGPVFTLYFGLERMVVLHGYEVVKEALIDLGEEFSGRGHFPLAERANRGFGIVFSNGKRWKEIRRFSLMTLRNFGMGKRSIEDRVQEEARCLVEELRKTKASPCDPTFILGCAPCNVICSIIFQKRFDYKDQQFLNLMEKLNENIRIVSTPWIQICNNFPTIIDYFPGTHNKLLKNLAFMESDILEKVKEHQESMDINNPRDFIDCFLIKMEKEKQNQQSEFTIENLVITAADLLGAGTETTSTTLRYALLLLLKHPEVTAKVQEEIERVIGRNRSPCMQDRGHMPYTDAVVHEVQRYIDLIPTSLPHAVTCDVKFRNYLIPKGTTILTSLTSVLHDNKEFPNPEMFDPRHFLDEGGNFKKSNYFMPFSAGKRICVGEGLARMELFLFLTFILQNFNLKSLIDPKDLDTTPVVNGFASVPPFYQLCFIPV
Chain of Cytochrome P450 3A4 (P08684 whole entry): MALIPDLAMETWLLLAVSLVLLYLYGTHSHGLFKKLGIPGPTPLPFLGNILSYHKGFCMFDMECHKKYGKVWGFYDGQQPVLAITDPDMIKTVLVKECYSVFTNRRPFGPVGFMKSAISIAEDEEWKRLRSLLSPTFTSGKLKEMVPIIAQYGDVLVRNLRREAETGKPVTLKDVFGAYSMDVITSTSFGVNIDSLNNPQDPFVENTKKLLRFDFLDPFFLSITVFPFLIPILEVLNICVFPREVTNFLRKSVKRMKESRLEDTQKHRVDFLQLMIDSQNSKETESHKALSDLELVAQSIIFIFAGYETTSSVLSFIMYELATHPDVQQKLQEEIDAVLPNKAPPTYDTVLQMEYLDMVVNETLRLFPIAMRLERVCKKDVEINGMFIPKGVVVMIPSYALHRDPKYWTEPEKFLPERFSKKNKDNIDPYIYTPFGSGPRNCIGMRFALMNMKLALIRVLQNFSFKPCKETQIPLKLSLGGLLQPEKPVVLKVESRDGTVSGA

For `CCCCCOc1ccc(-c2ccc(-c3ccc(C(=O)N[C@H]4C[C@@H](O)[C@@H](O)NC(=O)[C@@H]5[C@@H](O)[C@@H](C)CN5C(=O)[C@H]([C@@H](C)O)NC(=O)[C@H]([C@H](O)[C@@H](O)c5ccc(O)cc5)NC(=O)[C@@H]5C[C@@H](O)CN5C(=O)[C@H]([C@@H](C)O)NC4=O)cc3)cc2)cc1` [ANIDULAFUNGIN] ({pTerphenylCO(4''-OnC5H11)}-[Orn(4R-OH,5R-OH)]T[Hyp][hTyr(3S-OH,4S-OH)]T[Pro(3S-OH,4S-Me)]; lactam 1-C), the IC50 in [1], in [3], in series [4], in [6], in series [9] and in [12] was above 17.5 µM each time. Also, the IC50 was 12 µM in series [15] and above 17.5 µM in [16]. Also, the Ratio in [2] was determined as 1.5. The half-life in series [5] was 27.7 h. Also, in series [7], the Cmax came to 3630 ng/mL. Besides, the Tmax in series [8] is 1.78 h. Also, the Vd in series [10] turned out to be 32.6 L. The compound also came in with a CL in series [11] of 0.913 L/h. The inhibition at 17.5 µM in series [13] came out at 34.3%. The compound also had an MRT in series [14] of 35.6 h.
